# Measured values taken from ChEMBL document CHEMBL5724801, “EUbOPEN Chemogenomics Library - Multiplex” (2024).
# Values joined by “and” are separate entries in the source; they are usually repeats but may differ in a detail not shown here. Equal values may be shown once.
# System: U2OS
# Experiment: Multiplex assay against U2OS
# Type: toxicity, cell-based
# Settings: human
# In short: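 On a CQ1 microscope at 37°C and 5% CO2, live cells were imaged after compound addition. They had been stained at seeding with Hoechst33342, BioTracker Green Microtubule Cytoskeleton Dye, MitoTracker Red and Annexin V Alexa Fluor 680. CellPathfinder machine-learning gating assigned cells to Hoechst high-intensity objects or normal cells, normal cells to healthy, pyknosed or fragmented nuclei, and pyknosed cells to mitotic or apoptotic. Tubulin, mitochondrial-mass and membrane-permeability phenotypes are per cents of healthy-nucleus cells.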
# [1] = 12 h, 1 µM, compound concentration 1 uM
# [2] = 12 h, 10 µM, compound concentration 10 uM
# [3] = 24 h, 1 µM, compound concentration 1 uM
# [4] = 24 h, 10 µM, compound concentration 10 uM
# [5] = 48 h, 1 µM, compound concentration 1 uM
# [6] = 48 h, 10 µM, compound concentration 10 uM
structure (smiles),measurement,setting,value
c1ccc2nc(N3CCNCC3)ccc2c1 [QUIPAZINE],Population Apoptotic (%),[1],38.46% and 42.86%
same,Population Fragmented Nuclei (%),[1],2.12% and 3.18%
same,Population Healthy Nuclei (%),[1],85.61% and 83.44%
same,Population Hoechst High Intensity Objects (%),[1],0%
same,Population Membrane Permeable-Phenotype (%),[1],0.28% and 1.53%
same,Population Mitotic Cells (%),[1],61.54% and 57.14%
same,Population Normal (%),[1],100%
same,Population Pyknosed Nuclei (%),[1],12.26% and 13.38%
same,Population Tubulin-Different-Phenotype (%),[1],0.28% and 0%
same,Total Cell Count,[1],424 and 157
same,Population Apoptotic (%),[2],41.67% and 21.05%
same,Population Fragmented Nuclei (%),[2],2.14% and 2.94%
same,Population Healthy Nuclei (%),[2],88.24% and 85.88%
same,Population Hoechst High Intensity Objects (%),[2],0%
same,Population Membrane Permeable-Phenotype (%),[2],2.12% and 2.05%
same,Population Mitochondria Different-Phenotype (%),[2],0.61% and 9.59%
same,Population Mitotic Cells (%),[2],58.33% and 78.95%
same,Population Normal (%),[2],100%
same,Population Pyknosed Nuclei (%),[2],9.63% and 11.18%
same,Population Tubulin-Different-Phenotype (%),[2],1.21% and 0%
same,Total Cell Count,[2],374 and 170
same,Population Apoptotic (%),[3],52.86% and 39.13%
same,Population Fragmented Nuclei (%),[3],0.69% and 1.94%
same,Population Healthy Nuclei (%),[3],87.26% and 86.89%
same,Population Hoechst High Intensity Objects (%),[3],0.17% and 0%
same,Population Membrane Permeable-Phenotype (%),[3],0.79% and 3.91%
same,Population Mitochondria Different-Phenotype (%),[3],0.39% and 6.7%
same,Population Mitotic Cells (%),[3],47.14% and 60.87%
same,Population Normal (%),[3],99.83% and 100%
same,Population Pyknosed Nuclei (%),[3],12.05% and 11.17%
same,Population Tubulin-Different-Phenotype (%),[3],1.38% and 0%
same,Total Cell Count,[3],582 and 206
same,Population Apoptotic (%),[4],40.82% and 48%
same,Population Fragmented Nuclei (%),[4],0.76% and 0%
same,Population Healthy Nuclei (%),[4],89.87% and 89.41%
same,Population Hoechst High Intensity Objects (%),[4],0%
same,Population Membrane Permeable-Phenotype (%),[4],1.06% and 3.32%
same,Population Mitochondria Different-Phenotype (%),[4],0.43% and 6.16%
same,Population Mitotic Cells (%),[4],59.18% and 52%
same,Population Normal (%),[4],100%
same,Population Pyknosed Nuclei (%),[4],9.37% and 10.59%
same,Population Tubulin-Different-Phenotype (%),[4],1.28% and 0%
same,Total Cell Count,[4],523 and 236
same,Population Apoptotic (%),[5],43.56% and 50%
same,Population Fragmented Nuclei (%),[5],2.56% and 1.98%
same,Population Healthy Nuclei (%),[5],88.55% and 87.25%
same,Population Hoechst High Intensity Objects (%),[5],0%
same,Population Membrane Permeable-Phenotype (%),[5],0.9% and 1.95%
same,Population Mitochondria Different-Phenotype (%),[5],0.2% and 3.9%
same,Population Mitotic Cells (%),[5],56.44% and 50%
same,Population Normal (%),[5],100%
same,Population Pyknosed Nuclei (%),[5],8.9% and 10.76%
same,Population Tubulin-Different-Phenotype (%),[5],0.9% and 0.32%
same,Population Apoptotic (%),[6],39.47% and 52.17%
same,Population Fragmented Nuclei (%),[6],3.42% and 0.25%
same,Population Healthy Nuclei (%),[6],89.16% and 94.06%
same,Population Hoechst High Intensity Objects (%),[6],0% and 0.25%
same,Population Membrane Permeable-Phenotype (%),[6],0.99% and 2.63%
same,Population Mitochondria Different-Phenotype (%),[6],0.11% and 1.84%
same,Population Mitotic Cells (%),[6],60.53% and 47.83%
same,Population Normal (%),[6],100% and 99.75%
same,Population Pyknosed Nuclei (%),[6],7.42% and 5.69%
same,Population Tubulin-Different-Phenotype (%),[6],1.42% and 0.79%
same,Total Cell Count,[6],1024 and 405
CCC(=O)N1CCN(c2ccc(-n3c(=O)ccc4cnc5ccc(-c6cnc7ccccc7c6)cc5c43)cc2C(F)(F)F)CC1 [TORIN1],Population Apoptotic (%),[2],68% and 76%
same,Population Healthy Nuclei (%),[2],55% and 71%
same,Population Hoechst High Intensity Objects (%),[2],1% and 3%
same,Population Mitochondria Different-Phenotype (%),[2],7%
same,Population Normal (%),[2],98% and 96%
same,Population Tubulin-Different-Phenotype (%),[2],5% and 9%
same,Total Cell Count,[2],288 and 109
same,Population Apoptotic (%),[4],77% and 73%
same,Population Healthy Nuclei (%),[4],54% and 72%
same,Population Hoechst High Intensity Objects (%),[4],1% and 2%
same,Population Mitochondria Different-Phenotype (%),[4],9%
same,Population Normal (%),[4],98% and 97%
same,Population Tubulin-Different-Phenotype (%),[4],5% and 3%
same,Total Cell Count,[4],287 and 115
same,Population Apoptotic (%),[6],78% and 82%
same,Population Healthy Nuclei (%),[6],44%
same,Population Hoechst High Intensity Objects (%),[6],7% and 2%
same,Population Normal (%),[6],93% and 97%
same,Population Tubulin-Different-Phenotype (%),[6],8% and 5%
same,Total Cell Count,[6],300 and 147
